Source: ChEMBL document CHEMBL1671761, “Preclinical characterization of BI 201335, a C-terminal carboxylic acid inhibitor of the hepatitis C virus NS3-NS4A protease” (Antimicrob Agents Chemother, 2010)

Legend:
Rattus norvegicus [1] = species: Rattus norvegicus; assay: Inhibition of rat 5-HT1 receptor at 10 uM
[2] = biological target: Angiotensin-converting enzyme (Oryctolagus cuniculus) (UniProt P12822); assay: Inhibition of rabbit ACE at 10 uM
[3] = biological target: Alpha-2A adrenergic receptor (Rattus norvegicus) (UniProt P22909); assay: Inhibition of rat adrenergic receptor Alpha-2 at 10 uM
[4] = biological target: Adenosine receptor A1 (Homo sapiens) (UniProt P30542); assay: Inhibition of human adenosine A1 receptor at 10 uM
[5] = biological target: Adenosine receptor A2a (Homo sapiens) (UniProt P29274); assay: Inhibition of human adenosine A2A receptor at 10 uM
Hepatitis C virus = assay: Antiviral activity against HCV 2a infected in Huh7 cells assessed as inhibition of viral replication after 72 hrs by RT-PCR; type: functional, organism-based, Hepacivirus hominis; details: genotype 2a, Huh-7, 72 h
How it was run: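 Infectious JFH1 virus (cell culture-adapted, core K74T and NS5A C2441S) was produced by transfecting transcribed RNA into Huh-7.5 cells. Huh-7.5 cells (1×10^4/well, seeded 24 h before) were infected with virus plus a nine-concentration compound series in 0.5% DMSO for 72 h. HCV RNA was quantified by real-time RT-PCR. Mean ± SD, ≥3 experiments.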

[6] = Mean retention time in monkey at 5 mg/kg, po; type: ADME, organism-based, Macaca mulatta; parameters: dose 5 mg/kg, route oral; details: rhesus monkey, in vivo
How it was run: (§1)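 Fasted male rhesus monkeys (3.0-4.8 kg) given a single oral dose in 0.5% Methocel/0.3% Tween 80. Plasma taken by solid-phase extraction and measured by LC-MS/MS at m/z 869.3 (LOQ 10 nM). Noncompartmental analysis. Mean ± SE for three males.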

[7] = Cmax in monkey at 5 mg/kg, po; type: ADME, organism-based, Macaca mulatta; parameters: dose 5 mg/kg, route oral; details: rhesus monkey, in vivo
How it was run: (§2)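 Single oral dose of 5 mg/kg in 0.5% Methocel with 0.3% Tween 80 (10 ml/kg) to fasted male animals: Sprague-Dawley rats (275-300 g, overnight fast with 10% dextrose water), rhesus monkeys, beagle dogs. Rat blood from cannulated carotid at 0-8 h, pooled from 3 rats per time point; monkey/dog n=3. Plasma solid-phase extracted, LC-MS/MS at m/z 869.3; noncompartmental analysis.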

[8] = Cmax in dog at 5 mg/kg, po; type: ADME, organism-based, Canis lupus familiaris; parameters: dose 5 mg/kg, route oral; details: in vivo; how it was run: as §2
[9] = Tmax in rat at 5 mg/kg, po; type: ADME, organism-based; parameters: dose 5 mg/kg, route oral; details: in vivo
How it was run: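 Male Sprague-Dawley rats (275-300 g), fasted overnight with 10% dextrose water. Single oral dose in 0.5% Methocel/0.3% Tween 80 at 10 ml/kg. Carotid-cannula blood taken 0-8 h, with plasma from 3 rats pooled per time point. Solid-phase extraction, then LC-MS/MS at m/z 869.3 (LOQ 10 nM). Noncompartmental analysis.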

[10] = Tmax in monkey at 5 mg/kg, po; type: ADME, organism-based, Macaca mulatta; parameters: dose 5 mg/kg, route oral; details: rhesus monkey, in vivo; how it was run: as §1
[11] = AUC in dog at 5 mg/kg, po; type: ADME, organism-based, Canis lupus familiaris; parameters: dose 5 mg/kg, route oral; details: plasma; how it was run: as §2
[12] = AUC (0 to infinity) in rat at 5 mg/kg, po; type: ADME, organism-based; parameters: time infinity, dose 5 mg/kg, route oral; details: plasma; how it was run: as §2
Caspase-1 (Homo sapiens) = Caspase-1 (Homo sapiens) (UniProt P29466); assay: Inhibition of human caspase-1 at 10 uM
Caspase-4 (Homo sapiens) = Caspase-4 (Homo sapiens) (UniProt P49662); assay: Inhibition of human caspase-4 at 10 uM
Caspase-5 (Homo sapiens) = Caspase-5 (Homo sapiens) (UniProt P51878); assay: Inhibition of human caspase-5 at 10 uM
Caspase-9 (Homo sapiens) = Caspase-9 (Homo sapiens) (UniProt P55211); assay: Inhibition of human caspase-9 at 10 uM
[13] = biological target: Caspase-10 (Homo sapiens) (UniProt Q92851); assay: Inhibition of human recombinant caspase-10 expressed in Escherichia coli at 10 uM by fluorimetry
[14] = biological target: Cathepsin D (Homo sapiens) (UniProt P07339); assay: Inhibition of human cathepsin D; details: concentration not given here
[15] = biological target: Cathepsin G (Homo sapiens) (UniProt P08311); assay: Inhibition of human cathepsin G at 10 uM
[16] = biological target: Cathepsin Z (Homo sapiens) (UniProt Q9UBR2); assay: Inhibition of human cathepsin X at 10 uM
[17] = biological target: Coagulation factor VII (Homo sapiens) (UniProt P08709); assay: Inhibition of human factor 7a at 10 uM
[18] = biological target: Neutrophil collagenase (Homo sapiens) (UniProt P22894); assay: Inhibition of human MMP-8 at 10 uM
[19] = biological target: Prothrombin (Homo sapiens) (UniProt P00734); assay: Inhibition of human thrombin at 10 uM
[20] = biological target: Plasminogen (Homo sapiens) (UniProt P00747); assay: Inhibition of human plasmin at 10 uM
Trypsin (Homo sapiens) = Trypsin (Homo sapiens) (UniProt P07477+P07478+P35030); assay: Inhibition of human trypsin at 10 uM; type: protein assay
[21] = biological target: Acetylcholinesterase (Homo sapiens) (UniProt P22303); assay: Inhibition of human acetylcholinesterase at 10 uM
Rattus norvegicus [22] = species: Rattus norvegicus; assay: Inhibition of rat calcium channel N-type at 10 uM
[23] = biological target: D(3) dopamine receptor (Homo sapiens) (UniProt P35462); assay: Inhibition of human dopamine receptor 3 at 10 uM
Rattus norvegicus [24] = species: Rattus norvegicus; assay: Inhibition of rat GABA-A receptor, agonist site at 10 uM; type: functional
[25] = biological target: Inositol 1,4,5-trisphosphate-gated calcium channel ITPR1 (Rattus norvegicus) (UniProt P29994); assay: Inhibition of rat IP3 receptor at 10 uM
[26] = biological target: Histamine H2 receptor (Homo sapiens) (UniProt P25021); assay: Inhibition of human H2 receptor at 10 uM
[27] = biological target: Histamine H1 receptor (Homo sapiens) (UniProt P35367); assay: Inhibition of human H1 receptor at 10 uM
Rattus norvegicus [28] = species: Rattus norvegicus; assay: Inhibition of rat mAChR at 10 uM
Mesocricetus auratus = species: Mesocricetus auratus; assay: Inhibition of syrian hamster potassium channel-ATP at 10 uM
Rattus norvegicus [29] = species: Rattus norvegicus; assay: Inhibition of rat potassium channel-V at 10 uM
[30] = biological target: Thromboxane A2 receptor (Homo sapiens) (UniProt P21731); assay: Inhibition of human Thromboxane A2 receptor at 10 uM
[31] = biological target: 5-hydroxytryptamine receptor 4 (Cavia porcellus) (UniProt O70528); assay: Inhibition of guinea pig 5-HT4 receptor at 10 uM
[32] = biological target: 5-hydroxytryptamine receptor 6 (Homo sapiens) (UniProt P50406); assay: Inhibition of human 5-HT6 receptor at 10 uM
[33] = biological target: 5-hydroxytryptamine receptor 7 (Homo sapiens) (UniProt P34969); assay: Inhibition of human 5-HT7 receptor at 10 uM
Homo sapiens [34] = species: Homo sapiens; assay: Inhibition of human dopamine receptor 4.2 at 10 uM
[35] = biological target: D(4) dopamine receptor (Homo sapiens) (UniProt P21917); assay: Inhibition of human dopamine receptor 4.4 at 10 uM
[36] = biological target: Neutrophil elastase (Homo sapiens) (UniProt P08246); assay: Inhibition of human serum elastase, neutrophil at 10 uM by fluorimetry
Homo sapiens [37] = species: Homo sapiens; assay: Inhibition of human endothelin-converting enzyme at 10 uM by cerep assay
[38] = biological target: Histamine H3 receptor (Homo sapiens) (UniProt Q9Y5N1); assay: Inhibition of human H3 receptor at 10 uM

Neutrophil elastase (Homo sapiens), sequence (P08246 whole entry): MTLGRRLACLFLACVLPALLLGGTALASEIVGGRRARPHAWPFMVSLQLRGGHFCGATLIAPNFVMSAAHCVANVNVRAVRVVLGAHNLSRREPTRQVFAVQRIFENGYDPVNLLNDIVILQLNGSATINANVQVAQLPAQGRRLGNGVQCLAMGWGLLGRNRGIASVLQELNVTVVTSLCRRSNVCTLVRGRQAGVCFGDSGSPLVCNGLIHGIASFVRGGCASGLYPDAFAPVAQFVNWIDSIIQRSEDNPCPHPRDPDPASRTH
Plasminogen (Homo sapiens), sequence (P00747 97-580 limits assumed): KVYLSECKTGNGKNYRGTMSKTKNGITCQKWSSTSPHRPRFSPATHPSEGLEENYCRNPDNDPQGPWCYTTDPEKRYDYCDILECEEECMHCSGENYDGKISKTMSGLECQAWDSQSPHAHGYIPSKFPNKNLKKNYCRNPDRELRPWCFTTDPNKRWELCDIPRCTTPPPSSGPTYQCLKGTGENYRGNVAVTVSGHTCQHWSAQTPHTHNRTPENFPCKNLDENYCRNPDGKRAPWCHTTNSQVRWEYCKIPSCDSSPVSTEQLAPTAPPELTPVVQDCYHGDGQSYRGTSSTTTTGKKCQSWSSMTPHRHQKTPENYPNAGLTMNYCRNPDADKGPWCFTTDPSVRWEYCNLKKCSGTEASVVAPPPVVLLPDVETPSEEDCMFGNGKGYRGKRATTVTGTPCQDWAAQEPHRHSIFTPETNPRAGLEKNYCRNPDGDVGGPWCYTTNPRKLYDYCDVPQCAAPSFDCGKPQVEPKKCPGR
Plasminogen (Homo sapiens), sequence (P00747 581-810 limits assumed): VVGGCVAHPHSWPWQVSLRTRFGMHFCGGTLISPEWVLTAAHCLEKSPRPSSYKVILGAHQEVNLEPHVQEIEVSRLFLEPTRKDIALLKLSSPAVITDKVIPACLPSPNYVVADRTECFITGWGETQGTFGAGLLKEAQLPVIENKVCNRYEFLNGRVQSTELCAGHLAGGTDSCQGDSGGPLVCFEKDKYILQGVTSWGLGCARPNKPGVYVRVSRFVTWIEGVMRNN
Caspase-1 (Homo sapiens), sequence (P29466 120-297 limits assumed): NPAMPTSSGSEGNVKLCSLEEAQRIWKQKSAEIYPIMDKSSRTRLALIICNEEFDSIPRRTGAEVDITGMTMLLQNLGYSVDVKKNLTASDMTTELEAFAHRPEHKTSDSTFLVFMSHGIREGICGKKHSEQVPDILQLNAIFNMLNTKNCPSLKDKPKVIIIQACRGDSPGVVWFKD
Caspase-1 (Homo sapiens), sequence (P29466 317-404 limits assumed): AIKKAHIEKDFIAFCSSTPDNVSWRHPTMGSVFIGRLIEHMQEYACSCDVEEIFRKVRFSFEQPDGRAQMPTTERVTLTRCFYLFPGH
5-hydroxytryptamine receptor 6 (Homo sapiens), sequence (P50406 whole entry): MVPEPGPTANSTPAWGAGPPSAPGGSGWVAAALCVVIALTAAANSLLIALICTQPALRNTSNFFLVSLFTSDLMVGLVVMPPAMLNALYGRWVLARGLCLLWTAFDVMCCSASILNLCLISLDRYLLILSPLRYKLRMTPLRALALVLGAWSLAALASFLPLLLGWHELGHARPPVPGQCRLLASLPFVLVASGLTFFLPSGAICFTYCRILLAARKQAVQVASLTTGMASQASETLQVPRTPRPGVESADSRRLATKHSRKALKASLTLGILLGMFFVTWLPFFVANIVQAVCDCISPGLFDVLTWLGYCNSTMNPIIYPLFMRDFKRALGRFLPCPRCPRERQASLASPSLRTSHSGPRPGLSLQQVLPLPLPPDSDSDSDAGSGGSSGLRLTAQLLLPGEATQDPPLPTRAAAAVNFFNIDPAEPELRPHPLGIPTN
5-hydroxytryptamine receptor 7 (Homo sapiens), sequence (P34969 whole entry): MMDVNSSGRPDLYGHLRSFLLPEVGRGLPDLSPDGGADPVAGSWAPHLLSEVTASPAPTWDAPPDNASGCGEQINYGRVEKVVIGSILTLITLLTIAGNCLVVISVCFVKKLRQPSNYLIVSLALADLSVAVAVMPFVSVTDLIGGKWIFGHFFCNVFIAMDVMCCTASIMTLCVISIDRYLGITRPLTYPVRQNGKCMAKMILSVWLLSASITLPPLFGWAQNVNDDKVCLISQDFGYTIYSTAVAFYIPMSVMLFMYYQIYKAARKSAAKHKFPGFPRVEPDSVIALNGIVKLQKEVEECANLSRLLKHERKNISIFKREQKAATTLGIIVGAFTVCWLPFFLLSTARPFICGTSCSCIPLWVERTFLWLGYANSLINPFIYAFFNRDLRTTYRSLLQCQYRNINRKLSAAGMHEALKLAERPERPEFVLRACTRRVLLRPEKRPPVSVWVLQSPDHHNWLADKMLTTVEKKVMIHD
Cathepsin Z (Homo sapiens), sequence (Q9UBR2 whole entry): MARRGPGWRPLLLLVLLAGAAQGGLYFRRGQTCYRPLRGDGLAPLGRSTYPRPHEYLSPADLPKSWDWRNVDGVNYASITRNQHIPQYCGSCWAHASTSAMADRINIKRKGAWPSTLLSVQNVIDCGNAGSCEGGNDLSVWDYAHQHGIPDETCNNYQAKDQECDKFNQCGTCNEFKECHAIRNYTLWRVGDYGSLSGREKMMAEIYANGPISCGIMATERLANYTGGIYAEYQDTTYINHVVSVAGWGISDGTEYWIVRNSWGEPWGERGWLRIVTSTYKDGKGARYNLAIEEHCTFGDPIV
Thromboxane A2 receptor (Homo sapiens), sequence (P21731 whole entry): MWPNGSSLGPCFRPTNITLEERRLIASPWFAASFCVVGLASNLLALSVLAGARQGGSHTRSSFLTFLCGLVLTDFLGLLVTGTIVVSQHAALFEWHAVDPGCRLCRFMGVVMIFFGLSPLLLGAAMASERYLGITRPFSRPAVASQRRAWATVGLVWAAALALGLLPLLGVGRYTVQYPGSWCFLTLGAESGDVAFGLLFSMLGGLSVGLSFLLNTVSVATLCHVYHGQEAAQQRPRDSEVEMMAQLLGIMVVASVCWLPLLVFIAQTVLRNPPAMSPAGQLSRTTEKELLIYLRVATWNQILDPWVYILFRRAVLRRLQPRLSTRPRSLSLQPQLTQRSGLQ
Caspase-4 (Homo sapiens), sequence (P49662 81-270 limits assumed): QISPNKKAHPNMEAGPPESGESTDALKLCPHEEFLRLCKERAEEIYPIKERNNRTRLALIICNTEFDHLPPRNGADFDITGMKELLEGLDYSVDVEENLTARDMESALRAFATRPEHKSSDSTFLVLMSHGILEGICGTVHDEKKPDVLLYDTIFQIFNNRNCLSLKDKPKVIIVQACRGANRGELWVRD
Caspase-4 (Homo sapiens), sequence (P49662 290-377 limits assumed): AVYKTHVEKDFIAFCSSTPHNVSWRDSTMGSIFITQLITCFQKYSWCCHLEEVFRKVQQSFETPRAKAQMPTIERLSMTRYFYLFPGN
D(3) dopamine receptor (Homo sapiens), sequence (P35462 whole entry): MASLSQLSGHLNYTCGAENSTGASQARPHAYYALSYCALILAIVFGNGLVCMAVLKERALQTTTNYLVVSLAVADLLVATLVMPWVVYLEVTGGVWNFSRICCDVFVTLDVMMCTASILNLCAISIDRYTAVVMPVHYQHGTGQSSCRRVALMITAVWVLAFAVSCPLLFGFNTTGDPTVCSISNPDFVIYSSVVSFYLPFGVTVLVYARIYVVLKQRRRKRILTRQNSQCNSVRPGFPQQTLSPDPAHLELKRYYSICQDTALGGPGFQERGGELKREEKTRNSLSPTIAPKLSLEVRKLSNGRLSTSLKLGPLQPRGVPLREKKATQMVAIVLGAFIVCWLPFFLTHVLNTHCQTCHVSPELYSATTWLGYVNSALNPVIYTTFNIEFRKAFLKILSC
Neutrophil collagenase (Homo sapiens), sequence (P22894 101-467 limits assumed): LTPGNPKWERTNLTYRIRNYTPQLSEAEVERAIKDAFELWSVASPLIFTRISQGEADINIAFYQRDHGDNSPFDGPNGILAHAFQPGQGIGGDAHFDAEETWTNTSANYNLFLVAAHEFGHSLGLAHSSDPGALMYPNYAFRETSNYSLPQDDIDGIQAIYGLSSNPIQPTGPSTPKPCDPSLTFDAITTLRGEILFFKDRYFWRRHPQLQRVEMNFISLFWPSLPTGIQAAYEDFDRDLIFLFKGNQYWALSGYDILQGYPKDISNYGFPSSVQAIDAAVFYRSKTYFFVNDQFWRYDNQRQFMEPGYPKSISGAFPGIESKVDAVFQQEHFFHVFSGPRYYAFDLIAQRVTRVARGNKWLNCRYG
Caspase-10 (Homo sapiens), sequence (Q92851 220-415 limits assumed): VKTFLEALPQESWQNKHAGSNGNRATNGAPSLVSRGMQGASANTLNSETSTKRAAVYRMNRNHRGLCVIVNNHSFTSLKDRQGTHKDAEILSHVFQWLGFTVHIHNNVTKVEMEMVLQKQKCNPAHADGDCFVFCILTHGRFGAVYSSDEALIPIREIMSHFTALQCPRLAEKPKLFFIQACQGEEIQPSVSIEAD
Caspase-10 (Homo sapiens), sequence (Q92851 416-521 limits assumed): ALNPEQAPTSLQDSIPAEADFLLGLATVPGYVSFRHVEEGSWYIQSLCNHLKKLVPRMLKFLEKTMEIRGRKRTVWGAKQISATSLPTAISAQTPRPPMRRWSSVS
Cathepsin D (Homo sapiens), sequence (P07339 65-162 limits assumed): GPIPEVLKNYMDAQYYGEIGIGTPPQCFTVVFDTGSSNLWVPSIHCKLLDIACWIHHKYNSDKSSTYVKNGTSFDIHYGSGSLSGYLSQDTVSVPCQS
Cathepsin D (Homo sapiens), sequence (P07339 169-412 limits assumed): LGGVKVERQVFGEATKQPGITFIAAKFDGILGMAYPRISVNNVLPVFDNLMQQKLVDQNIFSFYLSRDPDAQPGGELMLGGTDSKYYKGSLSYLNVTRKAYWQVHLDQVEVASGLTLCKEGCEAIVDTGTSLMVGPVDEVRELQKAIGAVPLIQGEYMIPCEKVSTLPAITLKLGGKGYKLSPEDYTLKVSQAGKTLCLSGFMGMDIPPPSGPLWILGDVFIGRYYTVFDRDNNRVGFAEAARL
Cathepsin G (Homo sapiens), sequence (P08311 whole entry): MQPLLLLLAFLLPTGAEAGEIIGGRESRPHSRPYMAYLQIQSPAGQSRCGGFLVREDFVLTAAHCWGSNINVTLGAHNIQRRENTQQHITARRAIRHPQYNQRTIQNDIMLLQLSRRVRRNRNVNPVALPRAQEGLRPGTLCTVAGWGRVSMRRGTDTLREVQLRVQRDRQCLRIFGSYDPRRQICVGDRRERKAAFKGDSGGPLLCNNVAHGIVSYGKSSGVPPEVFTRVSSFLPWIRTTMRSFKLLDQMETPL

In the case of `C=C[C@@H]1C[C@]1(NC(=O)[C@@H]1C[C@@H](Oc2cc(-c3csc(NC(=O)C(C)C)n3)nc3c(Br)c(OC)ccc23)CN1C(=O)[C@@H](NC(=O)OC1CCCC1)C(C)(C)C)C(=O)O`, the inhibition (Rattus norvegicus [1]) is reported as 10%, the inhibition [2] is reported as 5% and the inhibition [3] is reported as 18%. It also gave an inhibition [4] of 2%, an inhibition [5] of 23% and an EC50 (Hepatitis C virus) of 43 nM. For the same molecule, the MRT [6] was 2.6 h, the Cmax [7] was 2000 nM and the Cmax [8] was 3800 nM. The Tmax [9] was 1.5 h, the Tmax [10] was 2 h and the AUC [11] was 13 µM·h. The AUC(0-inf) [12] was 1.63 µM·h, the inhibition (Caspase-1 (Homo sapiens)) was 13% and the inhibition (Caspase-4 (Homo sapiens)) was 33%. For the same molecule, the inhibition (Caspase-5 (Homo sapiens)) was 24%, the inhibition (Caspase-9 (Homo sapiens)) was 23% and the inhibition [13] was 12%. It also gave an inhibition [14] of 43%, an inhibition [15] of 18% and an inhibition [16] of 0%. The inhibition [17] was 6%, the inhibition [18] was 6% and the inhibition [19] was 9%. It also gave an inhibition [20] of 18%, an inhibition (Trypsin (Homo sapiens)) of 2% and an inhibition [21] of 20%. The inhibition (Rattus norvegicus [22]) was 9%, the inhibition [23] was 4% and the inhibition (Rattus norvegicus [24]) was 16%. For the same molecule, the inhibition [25] was 0%, the inhibition [26] was 21% and the inhibition [27] was 3%. The inhibition (Rattus norvegicus [28]) was 5%, the inhibition (Mesocricetus auratus) was 12% and the inhibition (Rattus norvegicus [29]) was 7%. The inhibition [30] was 47%, the inhibition [31] was 18% and the inhibition [32] was 22%. It also gave an inhibition [33] of 3%, an inhibition (Homo sapiens [34]) of 58% and an inhibition [35] of 39%. For the same molecule, the inhibition [36] was 22%, the inhibition (Homo sapiens [37]) was 11% and the inhibition [38] was 5%.
